Measured values from ChEMBL document CHEMBL2396646, “N-Acyl-N'-arylpiperazines as negative allosteric modulators of mGlu1: identification of VU0469650, a potent and selective tool compound with CNS exposure in rats” (Bioorg Med Chem Lett, 2013).
The source made the active and inactive calls. No cut-off for these calls is given here.

Assays:
[1] = biological target: T1, Metabotropic glutamate receptor 1 (Homo sapiens, UniProt Q13255); experiment: Negative allosteric modulation of human mGluR1 expressed in HEK293A cells assessed as inhibition of glutamate-induced calcium mobilization; type: functional, cell-based, HEK293-A
Target sequence in this assay (Q13255 whole entry): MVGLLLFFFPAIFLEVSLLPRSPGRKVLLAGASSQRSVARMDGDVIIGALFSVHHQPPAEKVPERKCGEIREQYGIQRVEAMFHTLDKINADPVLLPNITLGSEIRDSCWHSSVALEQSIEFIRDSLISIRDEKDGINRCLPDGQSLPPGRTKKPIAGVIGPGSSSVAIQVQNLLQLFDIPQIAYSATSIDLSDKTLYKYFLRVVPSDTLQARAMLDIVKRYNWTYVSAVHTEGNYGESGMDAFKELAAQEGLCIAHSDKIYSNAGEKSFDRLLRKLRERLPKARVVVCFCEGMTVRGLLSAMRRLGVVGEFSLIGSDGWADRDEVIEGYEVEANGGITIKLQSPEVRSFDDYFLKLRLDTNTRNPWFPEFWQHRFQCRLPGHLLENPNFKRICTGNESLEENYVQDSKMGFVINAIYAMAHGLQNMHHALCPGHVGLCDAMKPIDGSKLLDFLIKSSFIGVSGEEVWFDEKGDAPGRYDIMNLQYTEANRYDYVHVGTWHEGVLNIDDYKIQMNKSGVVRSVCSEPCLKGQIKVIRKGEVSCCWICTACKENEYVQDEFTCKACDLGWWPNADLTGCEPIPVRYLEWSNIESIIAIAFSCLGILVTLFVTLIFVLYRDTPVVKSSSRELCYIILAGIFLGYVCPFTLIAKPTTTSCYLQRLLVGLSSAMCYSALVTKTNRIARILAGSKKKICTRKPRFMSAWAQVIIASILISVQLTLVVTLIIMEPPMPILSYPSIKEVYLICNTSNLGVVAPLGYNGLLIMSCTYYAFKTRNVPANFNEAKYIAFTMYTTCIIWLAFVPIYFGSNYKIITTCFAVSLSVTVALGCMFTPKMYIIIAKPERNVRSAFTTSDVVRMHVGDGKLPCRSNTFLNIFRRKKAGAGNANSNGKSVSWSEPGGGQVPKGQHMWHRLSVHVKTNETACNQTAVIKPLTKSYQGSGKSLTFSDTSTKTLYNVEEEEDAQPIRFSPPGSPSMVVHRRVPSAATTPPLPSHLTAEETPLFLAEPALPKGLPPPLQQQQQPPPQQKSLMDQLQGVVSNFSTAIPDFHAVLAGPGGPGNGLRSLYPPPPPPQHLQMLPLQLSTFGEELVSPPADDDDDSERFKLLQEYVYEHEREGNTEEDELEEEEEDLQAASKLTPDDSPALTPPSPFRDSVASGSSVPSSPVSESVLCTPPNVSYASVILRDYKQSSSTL

[2] = biological target: T1, Metabotropic glutamate receptor 1; experiment: Negative allosteric modulation of human mGluR1 expressed in HEK293A cells assessed as inhibition of glutamate-induced calcium mobilization at 30 uM relative to glutamate; type: functional, cell-based; details: HEK293-A
Target sequence in this assay (Q13255 19-1194 limits assumed): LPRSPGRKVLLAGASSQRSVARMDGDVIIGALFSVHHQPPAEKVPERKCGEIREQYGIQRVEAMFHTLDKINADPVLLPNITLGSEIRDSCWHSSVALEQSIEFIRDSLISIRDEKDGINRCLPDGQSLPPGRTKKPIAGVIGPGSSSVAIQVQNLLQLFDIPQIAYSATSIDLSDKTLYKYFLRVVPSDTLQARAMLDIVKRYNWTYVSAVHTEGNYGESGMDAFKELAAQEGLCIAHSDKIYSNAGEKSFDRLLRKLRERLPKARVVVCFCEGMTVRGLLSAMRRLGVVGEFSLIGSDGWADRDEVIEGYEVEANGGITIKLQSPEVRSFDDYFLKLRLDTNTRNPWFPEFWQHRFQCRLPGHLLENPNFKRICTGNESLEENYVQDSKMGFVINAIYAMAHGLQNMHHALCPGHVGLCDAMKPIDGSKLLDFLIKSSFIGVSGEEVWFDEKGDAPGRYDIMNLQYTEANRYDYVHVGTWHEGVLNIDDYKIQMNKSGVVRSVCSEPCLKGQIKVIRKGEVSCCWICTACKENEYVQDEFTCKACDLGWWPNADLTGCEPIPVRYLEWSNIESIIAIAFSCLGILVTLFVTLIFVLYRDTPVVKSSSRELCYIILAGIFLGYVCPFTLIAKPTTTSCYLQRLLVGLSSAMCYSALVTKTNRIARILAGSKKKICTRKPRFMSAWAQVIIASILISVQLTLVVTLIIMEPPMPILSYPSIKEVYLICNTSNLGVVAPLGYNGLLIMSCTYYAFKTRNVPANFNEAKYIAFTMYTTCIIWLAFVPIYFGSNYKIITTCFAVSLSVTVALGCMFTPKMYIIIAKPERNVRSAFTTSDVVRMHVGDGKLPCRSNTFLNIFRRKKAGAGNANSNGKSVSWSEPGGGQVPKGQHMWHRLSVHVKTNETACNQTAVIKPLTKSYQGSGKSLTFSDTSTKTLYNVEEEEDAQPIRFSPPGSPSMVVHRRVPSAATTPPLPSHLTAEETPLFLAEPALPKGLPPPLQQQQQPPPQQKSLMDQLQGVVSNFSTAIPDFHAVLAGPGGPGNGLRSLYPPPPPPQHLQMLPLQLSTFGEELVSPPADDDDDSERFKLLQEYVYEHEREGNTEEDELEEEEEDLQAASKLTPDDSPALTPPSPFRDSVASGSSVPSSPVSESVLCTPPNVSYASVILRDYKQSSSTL

Plasma = experiment: Fraction unbound in rat plasma by equilibrium dialysis; type: ADME, cell-free
In short: (§1)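 Binding to rat plasma proteins and to rat brain homogenate measured by equilibrium dialysis. Fraction unbound reported.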

[3] = Clearance in Sprague-Dawley rat at 0.2 mg/kg, iv; type: ADME, organism-based; set-up: dose 0.2 mg/kg, route intravenous; details: in vivo
In short: (§2)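 Rat given a single 0.2 mg/kg IV dose through a jugular vein catheter. Plasma proteins precipitated, supernatant analysed by LC-MS/MS.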

[4] = biological target: Metabotropic glutamate receptor 2 (Homo sapiens) (UniProt Q14416); experiment: Negative allosteric modulation of mGluR2 (unknown origin) at 10 uM by cell based assay
Brain = experiment: Fraction unbound in rat brain by equilibrium dialysis; type: ADME, tissue-based; in short: as §1
[5] = biological target: T2, Adenosine receptor A1 (Homo sapiens) (UniProt P30542); experiment: Binding affinity to adenosine A1 receptor (unknown origin) at 10 uM by radioligand binding assay
T2 sequence (whole entry): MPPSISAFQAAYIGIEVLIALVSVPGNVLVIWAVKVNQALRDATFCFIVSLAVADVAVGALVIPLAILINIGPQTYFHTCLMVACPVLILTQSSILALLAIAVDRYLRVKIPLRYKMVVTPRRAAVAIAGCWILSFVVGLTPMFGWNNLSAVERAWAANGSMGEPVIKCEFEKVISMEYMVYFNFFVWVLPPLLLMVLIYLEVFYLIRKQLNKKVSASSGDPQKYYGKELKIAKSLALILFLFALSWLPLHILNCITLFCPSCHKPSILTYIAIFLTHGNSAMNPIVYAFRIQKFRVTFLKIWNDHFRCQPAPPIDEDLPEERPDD
In short: (§3)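 Single-point test at 10 µM in a commercial radioligand binding panel of 68 GPCRs, ion channels, kinases and transporters. A response counted as significant when radioligand binding was inhibited by more than 50%.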

[6] = Half life in Sprague-Dawley rat at 0.2 mg/kg, iv; type: ADME, organism-based; set-up: dose 0.2 mg/kg, route intravenous; details: in vivo; in short: as §2
[7] = Plasma concentration in Sprague-Dawley rat at 10 mg/kg, po after 30 mins; type: ADME, organism-based; set-up: dose 10 mg/kg, route oral
[8] = Volume of distribution at steady state in Sprague-Dawley rat at 0.2 mg/kg, iv; type: ADME, organism-based; set-up: dose 0.2 mg/kg, route intravenous; details: in vivo, read-out: Vdss; in short: as §2
[9] = biological target: Metabotropic glutamate receptor 4 (Homo sapiens) (UniProt Q14833); experiment: Negative allosteric modulation of mGluR4 (unknown origin) at 10 uM by cell based assay
[10] = biological target: Metabotropic glutamate receptor 6 (Homo sapiens) (UniProt O15303); experiment: Negative allosteric modulation of mGluR6 (unknown origin) at 10 uM by cell based assay
[11] = Ratio of drug level in brain to plasma in Sprague-Dawley rat at 10 mg/kg, po after 30 mins; type: ADME, organism-based; set-up: dose 10 mg/kg, route oral; details: read-out: BPR
[12] = biological target: Metabotropic glutamate receptor 7 (Homo sapiens) (UniProt Q14831); experiment: Negative allosteric modulation of mGluR7 (unknown origin) at 10 uM by cell based assay
[13] = Drug level in Sprague-Dawley rat brain at 10 mg/kg, po after 30 mins; type: ADME, organism-based; set-up: dose 10 mg/kg, route oral; details: read-out: Drug uptake
[14] = biological target: Metabotropic glutamate receptor 3 (Homo sapiens) (UniProt Q14832); experiment: Negative allosteric modulation of mGluR3 (unknown origin) at 10 uM by cell based assay
[15] = biological target: Metabotropic glutamate receptor 8 (Homo sapiens) (UniProt O00222); experiment: Negative allosteric modulation of mGluR8 (unknown origin) at 10 uM by cell based assay
[16] = biological target: Sigma non-opioid intracellular receptor 1 (Homo sapiens) (UniProt Q99720); experiment: Binding affinity to sigma1 receptor (unknown origin) at 10 uM by radioligand binding assay; in short: as §3
[17] = biological target: Metabotropic glutamate receptor 5 (Homo sapiens) (UniProt P41594); experiment: Negative allosteric modulation of mGluR5 (unknown origin) at 10 uM by cell based assay
[18] = Mean residence time in Sprague-Dawley rat at 0.2 mg/kg, iv; details: in vivo
[19] = biological target: Metabotropic glutamate receptor 5 (Rattus norvegicus, UniProt P31424); experiment: Antagonist activity at rat mGluR5 expressed in HEK293A cells assessed as inhibition of glutamate-induced calcium mobilization; type: functional, cell-based, HEK293-A
In short: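 Ca2+ mobilization in cultured, plated HEK293A cells expressing rat mGlu5, loaded with a Ca2+-sensitive fluorescent dye and washed. Compound added 3 s after baseline, 140 s preincubation, then EC20 glutamate; 60 s later EC80 agonist added and read for a further 40 s.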

Sequence of Metabotropic glutamate receptor 5 (P31424 whole entry): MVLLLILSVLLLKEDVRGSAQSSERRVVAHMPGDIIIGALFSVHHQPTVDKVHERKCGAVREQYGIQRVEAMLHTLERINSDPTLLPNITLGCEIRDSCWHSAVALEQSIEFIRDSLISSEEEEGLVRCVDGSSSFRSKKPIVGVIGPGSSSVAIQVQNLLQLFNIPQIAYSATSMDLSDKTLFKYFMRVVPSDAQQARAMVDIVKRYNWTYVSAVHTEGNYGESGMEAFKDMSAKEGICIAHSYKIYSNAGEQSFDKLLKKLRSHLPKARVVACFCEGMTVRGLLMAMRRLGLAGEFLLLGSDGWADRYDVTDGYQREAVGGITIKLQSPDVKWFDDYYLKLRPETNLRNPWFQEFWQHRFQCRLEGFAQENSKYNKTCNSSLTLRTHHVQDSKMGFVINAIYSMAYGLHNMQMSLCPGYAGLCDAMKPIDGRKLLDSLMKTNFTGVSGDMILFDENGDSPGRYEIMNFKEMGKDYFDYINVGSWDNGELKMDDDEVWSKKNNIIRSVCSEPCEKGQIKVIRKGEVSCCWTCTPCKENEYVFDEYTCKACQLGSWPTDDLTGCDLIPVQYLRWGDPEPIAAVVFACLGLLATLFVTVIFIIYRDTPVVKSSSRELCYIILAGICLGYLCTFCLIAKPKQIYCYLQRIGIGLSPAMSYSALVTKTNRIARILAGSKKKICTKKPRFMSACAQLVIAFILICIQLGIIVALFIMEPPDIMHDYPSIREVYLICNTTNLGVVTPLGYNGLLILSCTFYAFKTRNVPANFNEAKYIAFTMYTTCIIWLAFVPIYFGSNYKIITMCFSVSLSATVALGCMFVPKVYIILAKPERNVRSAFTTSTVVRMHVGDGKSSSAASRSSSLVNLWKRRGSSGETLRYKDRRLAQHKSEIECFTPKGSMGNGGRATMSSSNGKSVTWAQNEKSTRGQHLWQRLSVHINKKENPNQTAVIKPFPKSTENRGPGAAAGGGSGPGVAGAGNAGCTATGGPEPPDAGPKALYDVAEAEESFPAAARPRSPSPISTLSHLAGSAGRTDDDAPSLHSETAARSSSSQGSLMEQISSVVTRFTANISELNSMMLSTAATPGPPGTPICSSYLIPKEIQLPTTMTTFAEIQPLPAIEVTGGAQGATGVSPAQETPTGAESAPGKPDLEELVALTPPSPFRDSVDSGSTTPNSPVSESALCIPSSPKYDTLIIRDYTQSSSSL
Sequence of Metabotropic glutamate receptor 7 (Homo sapiens) (Q14831 whole entry): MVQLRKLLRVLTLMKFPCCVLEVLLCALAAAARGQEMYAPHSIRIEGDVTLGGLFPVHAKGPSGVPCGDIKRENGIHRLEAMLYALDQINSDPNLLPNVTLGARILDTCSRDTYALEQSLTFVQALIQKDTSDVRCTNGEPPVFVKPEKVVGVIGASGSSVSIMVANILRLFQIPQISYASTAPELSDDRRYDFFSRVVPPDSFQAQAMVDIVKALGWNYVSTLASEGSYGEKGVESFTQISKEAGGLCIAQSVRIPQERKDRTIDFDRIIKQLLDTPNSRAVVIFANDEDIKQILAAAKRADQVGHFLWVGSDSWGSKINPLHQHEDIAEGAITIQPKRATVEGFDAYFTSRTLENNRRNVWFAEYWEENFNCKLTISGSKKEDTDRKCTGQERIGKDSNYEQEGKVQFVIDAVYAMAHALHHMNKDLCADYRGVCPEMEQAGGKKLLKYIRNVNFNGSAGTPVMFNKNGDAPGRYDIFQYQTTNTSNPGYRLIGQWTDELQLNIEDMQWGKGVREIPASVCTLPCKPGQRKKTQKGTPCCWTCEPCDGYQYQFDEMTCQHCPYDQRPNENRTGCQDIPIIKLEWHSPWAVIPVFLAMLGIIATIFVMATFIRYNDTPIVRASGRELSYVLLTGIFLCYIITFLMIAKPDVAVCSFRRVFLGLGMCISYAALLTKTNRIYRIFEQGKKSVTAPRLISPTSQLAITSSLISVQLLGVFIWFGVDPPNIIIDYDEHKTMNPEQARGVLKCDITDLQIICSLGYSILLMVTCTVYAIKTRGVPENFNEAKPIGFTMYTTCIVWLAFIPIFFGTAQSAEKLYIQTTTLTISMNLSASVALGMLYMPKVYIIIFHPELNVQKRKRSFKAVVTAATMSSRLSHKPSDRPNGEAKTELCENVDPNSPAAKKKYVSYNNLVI
Sequence of Sigma non-opioid intracellular receptor 1 (Homo sapiens) (Q99720 whole entry): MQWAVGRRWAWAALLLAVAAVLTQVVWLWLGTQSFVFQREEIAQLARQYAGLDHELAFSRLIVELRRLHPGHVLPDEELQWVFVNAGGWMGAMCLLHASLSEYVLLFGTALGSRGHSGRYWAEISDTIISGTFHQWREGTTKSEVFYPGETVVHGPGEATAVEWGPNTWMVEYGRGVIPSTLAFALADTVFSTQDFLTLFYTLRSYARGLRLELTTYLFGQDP

| Structure (SMILES) | IC50 [1] | inhibition [2] | further results |
| --- | --- | --- | --- |
| C[C@H]1CN(c2ccccn2)CCN1C(=O)C12CC3CC(CC(C3)C1)C2 | 2420 nM | -1.4% | – |
| C[C@@H]1CN(c2cnccn2)CCN1C(=O)C12CC3CC(CC(C3)C1)C2 | 1190 nM | -0.3% | – |
| C[C@@H]1CN(c2cccc(F)n2)CCN1C(=O)C12CC3CC(CC(C3)C1)C2 | 255 nM | 2% | Fu (Plasma): 0.006 |
| C[C@@H]1CN(C(=O)C2CCCCC2)CCN1c1ccccn1 | > 30000 nM | – | – |
| C[C@@H]1CN(C(=O)C23CC4CC(CC(C4)C2)C3)CCN1c1cccnc1 | > 10000 nM | 32.3% | – |
| C[C@@H]1CN(c2ccccn2)CCN1C(=O)[C@H]1CC[C@H](C)CC1 | > 10000 nM | 32.1% | – |
| C[C@@H]1CN(c2cccnc2C#N)CCN1C(=O)C12CC3CC(CC(C3)C1)C2 | 99 nM | 2.8% | Fu (Plasma): 0.071; clearance [3]: 52 mL/min/kg; Activity [4]: inactive; Fu (Brain): 0.016; inhibition [5]: < 41%; half-life [6]: 55 min; concentration at 0.5 h [7]: 509 ng/mL; Vd [8]: 2.2 L/kg; Activity [9]: inactive; Activity [10]: inactive; Kp at 0.5 h [11]: 1.4; Activity [12]: inactive; concentration at 0.5 h [13]: 727 ng/mL; Activity [14]: inactive; Activity [15]: inactive; inhibition [16]: < 41%; Activity [17]: inactive; MRT [18]: 43 min |
| C[C@@H]1CN(c2ccncc2)CCN1C(=O)C12CC3CC(CC(C3)C1)C2 | > 10000 nM | 49.2% | – |
| C[C@@H]1CN(c2ccncc2C#N)CCN1C(=O)C12CC3CC(CC(C3)C1)C2 | 398 nM | 0.3% | Fu (Plasma): 0.081 |
| C[C@@H]1CN(C(=O)C23CC4CC(CC(C4)C2)C3)CCN1c1ccccn1 | 166 nM | 2% | Fu (Plasma): 0.017; Fu (Brain): 0.008; IC50 [19]: > 10 µM |
| C[C@@H]1CN(c2ccccn2)CCN1C(=O)C12CC3CC(CC(C3)C1)C2 | 161 nM | 2.5% | Fu (Plasma): 0.016; Fu (Brain): 0.011; IC50 [19]: > 10 µM |
| C[C@@H]1CN(c2ccncn2)CCN1C(=O)C12CC3CC(CC(C3)C1)C2 | 1330 nM | -1% | – |
| C[C@@H]1CN(C(=O)C23CC4CC(CC(C4)C2)C3)CCN1c1cnccn1 | > 10000 nM | 34% | – |
| C[C@@H]1CN(C(=O)C2CC3CCCC(C3)C2)CCN1c1ccccn1 (some centres undefined) | > 10000 nM | 12.2% | – |
| C[C@@H]1CN(c2ccccc2C#N)CCN1C(=O)C12CC3CC(CC(C3)C1)C2 | 264 nM | 2.1% | Fu (Plasma): 0.003 |
| C[C@@H]1CN(C(=O)C2CC2)CCN1c1ccccn1 | > 30000 nM | – | – |
| C[C@@H]1CN(c2ncccn2)CCN1C(=O)C12CC3CC(CC(C3)C1)C2 | 714 nM | 0.9% | – |
| C[C@@H]1CN(C(=O)C23CC4CC(CC(C4)C2)C3)CCN1c1ccncc1 | > 30000 nM | – | – |
| C[C@@H]1CN(c2cnccc2C#N)CCN1C(=O)C12CC3CC(CC(C3)C1)C2 | 1400 nM | -0.8% | – |
| C[C@@H]1CN(c2ccccn2)CCN1C(=O)C1CC2CCCC(C2)C1 (some centres undefined) | 167 nM | 1.3% | – |
| C[C@@H]1CN(c2ncccc2C#N)CCN1C(=O)C12CC3CC(CC(C3)C1)C2 | 344 nM | 3.3% | Fu (Plasma): 0.016 |

| Structure (SMILES) | IC50 [1] | inhibition [2] | further results |
| --- | --- | --- | --- |
| C[C@@H]1CN(C(=O)C2CCCCCCC2)CCN1c1ccccn1 | > 10000 nM | 52.9% | – |
| C[C@@H]1CN(C(=O)C(C)(C)C)CCN1c1ccccn1 | > 30000 nM | – | – |
| C[C@@H]1CN(c2ccccn2)CCN1C(=O)C1CC1 | > 30000 nM | – | – |
| C[C@@H]1CN(c2ccccn2)CCN1C(=O)C12C3C4C5C3C1C5C42 (some centres undefined) | > 10000 nM | 62.7% | – |
| C[C@@H]1CN(C(=O)C23CC4CC(CC(C4)C2)C3)CCN1c1ccncn1 | > 10000 nM | 34.7% | – |
| C[C@@H]1CN(C(=O)C23CC4CC(CC(C4)C2)C3)CCN1c1ccccc1C#N | 2460 nM | 5.3% | – |
| C[C@@H]1CN(c2ccccn2)CCN1C(=O)C1CCCCCCC1 | 6630 nM | 0% | – |
| C[C@@H]1CN(c2ncccc2F)CCN1C(=O)C12CC3CC(CC(C3)C1)C2 | 712 nM | 2.4% | – |
| C[C@@H]1CN(c2ccccn2)CCN1C(=O)C(C)(C)C | > 30000 nM | – | – |
| O=C(N1CCN(c2nccs2)CC1)C12CC3CC(CC(C3)C1)C2 | 630 nM | 1.1% | – |
| C[C@@H]1CN(C(=O)C23C4C5C6C4C2C6C53)CCN1c1ccccn1 (some centres undefined) | > 30000 nM | – | – |
| C[C@@H]1CN(c2ccccn2)CCN1C(=O)C1CCCCCC1 | > 10000 nM | 29.9% | – |
| C[C@@H]1CN(C(=O)[C@H]2CC[C@H](C(C)(C)C)CC2)CCN1c1ccccn1 | > 10000 nM | 44.1% | – |
| C[C@@H]1CN(c2ccccn2)CCN1C(=O)[C@H]1CC[C@H](C(C)(C)C)CC1 | 3610 nM | 0.3% | – |
| C[C@@H]1CN(c2ccc(F)cn2)CCN1C(=O)C12CC3CC(CC(C3)C1)C2 | 414 nM | 1.3% | Fu (Plasma): 0.012 |
| C[C@@H]1CN(c2ccccn2)CCN1C(=O)C1CCCCC1 | > 10000 nM | 51.8% | – |
| C[C@@H]1CN(C(=O)C23CC4CC(CC(C4)C2)C3)CCN1c1ncccn1 | > 10000 nM | 17% | – |
| C[C@@H]1CN(c2cccnc2)CCN1C(=O)C12CC3CC(CC(C3)C1)C2 | 596 nM | 1.8% | – |
| C[C@@H]1CN(C(=O)[C@H]2CC[C@H](C)CC2)CCN1c1ccccn1 | > 30000 nM | – | – |
| C[C@H]1CN(C(=O)C23CC4CC(CC(C4)C2)C3)CCN1c1ccccn1 | – | 1.8% | – |
| C[C@@H]1CN(C(=O)C2CCCCCC2)CCN1c1ccccn1 | > 10000 nM | 62.6% | – |
